Test results from ChEMBL document CHEMBL1154719, “Click chemistry: studies on the synthesis of novel fluorous tagged triazol-4-yl substituted quinazoline derivatives and their biological evaluation--theoretical and experimental validation” (2010).
Values after ≈ are worked out from the molar mass of the structure shown.

Tests used:
Type in all cases: functional
Pseudomonas aeruginosa = assay: Antibacterial activity against Pseudomonas aeruginosa MTCC 741 by broth dilution method
Method in brief: (§1)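 MIC by broth dilution in nutrient broth. Test bacteria were kept on nutrient agar slants and subcultured in Petri dishes before testing.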

Escherichia coli = assay: Antibacterial activity against Escherichia coli MTCC 443 by broth dilution method; method in brief: as §1
Bacillus subtilis = assay: Antibacterial activity against Bacillus subtilis MTCC 441 by broth dilution method; method in brief: as §1
[1] = tested on: Staphylococcus epidermidis; assay: Antibacterial activity against Staphylococcus epidermidis MTCC 435 by broth dilution method; method in brief: as §1
Staphylococcus aureus = assay: Antibacterial activity against Staphylococcus aureus MTCC 96 by broth dilution method; method in brief: as §1
Aspergillus flavus [2] = assay: Antifungal activity against Aspergillus flavus MTCC 277 at 100 ug/ml after 48 hrs by agar cup diffusion method; details: MTCC 277, 48 h, read-out: DIZ
Method in brief: (§2)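 Agar cup diffusion on autoclaved potato dextrose agar plates. Each plate was spread with 0.5 ml of a week-old culture, and test solutions at 30 and 100 per ml were added to cups. Plates were held at 28 °C for 48 h, and inhibition zone diameters were read in mm. Acetone served as the solvent control and amphotericin-B as the reference.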

Aspergillus niger [3] = assay: Antifungal activity against Aspergillus niger MTCC 1344 at 30 ug/ml after 48 hrs by agar cup diffusion method; details: MTCC 1344, 48 h, read-out: DIZ; method in brief: as §2
Candida albicans [4] = assay: Antifungal activity against Candida albicans MTCC 227 at 30 ug/ml after 48 hrs by agar cup diffusion method; details: MTCC 227, 48 h, read-out: DIZ; method in brief: as §2
Saccharomyces cerevisiae [5] = assay: Antifungal activity against Saccharomyces cerevisiae MTCC 36 at 100 ug/ml after 48 hrs by agar cup diffusion method; details: MTCC 36, 48 h, read-out: DIZ; method in brief: as §2
Aspergillus niger [6] = assay: Antifungal activity against Aspergillus niger MTCC 1344 at 100 ug/ml after 48 hrs by agar cup diffusion method; details: MTCC 1344, 48 h, read-out: DIZ; method in brief: as §2
Candida albicans [7] = assay: Antifungal activity against Candida albicans MTCC 227 at 100 ug/ml after 48 hrs by agar cup diffusion method; details: MTCC 227, 48 h, read-out: DIZ; method in brief: as §2
Diutina rugosa = assay: Antifungal activity against Candida rugosa NCIM 3462 at 100 ug/ml after 48 hrs by agar cup diffusion method; details: NCIM 3462, 48 h, read-out: DIZ; method in brief: as §2
Rhizopus arrhizus = assay: Antifungal activity against Rhizopus oryzae MTCC 262 at 100 ug/ml after 48 hrs by agar cup diffusion method; details: MTCC 262, 48 h, read-out: DIZ; method in brief: as §2
Aspergillus flavus [8] = assay: Antifungal activity against Aspergillus flavus MTCC 277 at 30 ug/ml after 48 hrs by agar cup diffusion method; details: MTCC 277, 48 h, read-out: DIZ; method in brief: as §2
Saccharomyces cerevisiae [9] = assay: Antifungal activity against Saccharomyces cerevisiae MTCC 36 at 30 ug/ml after 48 hrs by agar cup diffusion method; details: MTCC 36, 48 h, read-out: DIZ; method in brief: as §2

| MIC (Pseudomonas aeruginosa) [µg/mL] | MIC (Escherichia coli) [µg/mL] | MIC (Bacillus subtilis) [µg/mL] | MIC [1] [µg/mL] | MIC (Staphylococcus aureus) [µg/mL] | SMILES | zone of inhibition at 100 µg/mL (Aspergillus flavus [2]) [mm] | zone of inhibition at 30 µg/mL (Aspergillus niger [3]) [mm] | zone of inhibition at 30 µg/mL (Candida albicans [4]) [mm] | zone of inhibition at 100 µg/mL (Saccharomyces cerevisiae [5]) [mm] | zone of inhibition at 100 µg/mL (Aspergillus niger [6]) [mm] | zone of inhibition at 100 µg/mL (Candida albicans [7]) [mm] | zone of inhibition at 100 µg/mL (Diutina rugosa) [mm] | zone of inhibition at 100 µg/mL (Rhizopus arrhizus) [mm] | zone of inhibition at 30 µg/mL (Aspergillus flavus [8]) [mm] | zone of inhibition at 30 µg/mL (Saccharomyces cerevisiae [9]) [mm] |
| --- | --- | --- | --- | --- | --- | --- | --- | --- | --- | --- | --- | --- | --- | --- | --- |
| 75 (≈ 115 µM) | 75 (≈ 115 µM) | 150 (≈ 231 µM) | 75 (≈ 115 µM) | 75 (≈ 115 µM) | FC(F)(F)C(F)(F)C(F)(F)C(F)(F)C(F)(F)C(F)(F)CCn1cc(COc2nc(-c3ccccc3)nc3ccccc23)nn1 | 9 | 8 | 8 | 9 | 11 | 11 | – | – | – | – |
| 12.5 (≈ 37.4 µM) | 6.25 (≈ 18.7 µM) | 1.53 (≈ 4.56 µM) | 3.12 (≈ 9.35 µM) | 6.25 (≈ 18.7 µM) | CC1(C)S[C@@H]2[C@H](NC(=O)Cc3ccccc3)C(=O)N2[C@H]1C(=O)O [PENICILLIN G] | – | – | – | – | – | – | – | – | – | – |
| 150 (≈ 202 µM) | 150 (≈ 202 µM) | 150 (≈ 202 µM) | 150 (≈ 202 µM) | 150 (≈ 202 µM) | FC(F)(F)c1nc(OCc2cn(CCC(F)(F)C(F)(F)C(F)(F)C(F)(F)C(F)(F)C(F)(F)C(F)(F)C(F)(F)F)nn2)c2ccccc2n1 | – | – | – | – | 9 | 9 | – | – | – | – |
| 75 (≈ 95.5 µM) | 75 (≈ 95.5 µM) | 150 (≈ 191 µM) | 150 (≈ 191 µM) | 150 (≈ 191 µM) | O=c1c2ccccc2nc(-c2c(F)cccc2F)n1Cc1cn(CCC(F)(F)C(F)(F)C(F)(F)C(F)(F)C(F)(F)C(F)(F)C(F)(F)C(F)(F)F)nn1 | 9 | 7 | 7 | 9 | 10 | 10 | 9 | 9 | – | – |
| 37.5 (≈ 57.7 µM) | 75 (≈ 115 µM) | 150 (≈ 231 µM) | 150 (≈ 231 µM) | 150 (≈ 231 µM) | O=c1c2ccccc2nc(-c2ccccc2)n1Cc1cn(CCC(F)(F)C(F)(F)C(F)(F)C(F)(F)C(F)(F)C(F)(F)F)nn1 | 12 | 9 | 9 | 12 | 12 | 12 | 10 | 10 | 8 | 8 |
| 75 (≈ 100 µM) | 150 (≈ 200 µM) | 150 (≈ 200 µM) | 150 (≈ 200 µM) | 150 (≈ 200 µM) | FC(F)(F)C(F)(F)C(F)(F)C(F)(F)C(F)(F)C(F)(F)C(F)(F)C(F)(F)CCn1cc(COc2nc(-c3ccccc3)nc3ccccc23)nn1 | 10 | 7 | 7 | 10 | 10 | 10 | 10 | 10 | 7 | 7 |
| 150 (≈ 219 µM) | 150 (≈ 219 µM) | 150 (≈ 219 µM) | 150 (≈ 219 µM) | 150 (≈ 219 µM) | O=c1c2ccccc2nc(-c2c(F)cccc2F)n1Cc1cn(CCC(F)(F)C(F)(F)C(F)(F)C(F)(F)C(F)(F)C(F)(F)F)nn1 | – | 7 | 7 | – | 10 | 10 | – | – | – | – |

| SMILES | MIC (Pseudomonas aeruginosa) [µg/mL] | MIC (Escherichia coli) [µg/mL] | MIC (Bacillus subtilis) [µg/mL] | MIC [1] [µg/mL] | MIC (Staphylococcus aureus) [µg/mL] | zone of inhibition at 100 µg/mL (Aspergillus flavus [2]) [mm] | zone of inhibition at 30 µg/mL (Aspergillus niger [3]) [mm] | zone of inhibition at 30 µg/mL (Candida albicans [4]) [mm] | zone of inhibition at 100 µg/mL (Saccharomyces cerevisiae [5]) [mm] | zone of inhibition at 100 µg/mL (Aspergillus niger [6]) [mm] | zone of inhibition at 100 µg/mL (Candida albicans [7]) [mm] | zone of inhibition at 100 µg/mL (Diutina rugosa) [mm] | zone of inhibition at 100 µg/mL (Rhizopus arrhizus) [mm] | zone of inhibition at 30 µg/mL (Aspergillus flavus [8]) [mm] | zone of inhibition at 30 µg/mL (Saccharomyces cerevisiae [9]) [mm] |
| --- | --- | --- | --- | --- | --- | --- | --- | --- | --- | --- | --- | --- | --- | --- | --- |
| CN[C@@H]1[C@H](O[C@H]2[C@H](O[C@H]3[C@H](O)[C@@H](O)[C@H](N=C(N)N)[C@@H](O)[C@@H]3N=C(N)N)O[C@@H](C)[C@]2(O)C=O)O[C@@H](CO)[C@H](O)[C@H]1O [STREPTOMYCIN] | 3.12 (≈ 5.37 µM) | 3.12 (≈ 5.37 µM) | 6.25 (≈ 10.7 µM) | 1.56 (≈ 2.69 µM) | 1.56 (≈ 2.68 µM) | – | – | – | – | – | – | – | – | – | – |
